Reference: ChEMBL document CHEMBL1149072, “Cytotoxic constituents of Baccharis gaudichaudiana” (1994)
Converted amounts (≈) assume the structure as drawn.

What was measured:
Type in all cases: functional
[1] = Cytotoxicity against human KBV1 cells; details: KB-V1, read-out: ED50 (the source's name)
In short: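 The KB-V1 line is multidrug resistant. It was derived from KB cells by extended exposure to sublethal vinblastine. It was tested in 96-well microtiter plates by a previously described method, with ED50 in µg/ml as the read-out.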

KB = assay: Cytotoxicity against human KB cells; details: read-out: ED50 (the source's name)
In short: (§1)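 The cell lines came from ATCC. Cytotoxicity was run in 96-well microtiter plates by a previously described method and reported as ED50 in µg/ml.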

HT-1080 = assay: Cytotoxicity against human HT1080 cells; details: read-out: ED50 (the source's name); in short: as §1
[2] = Cytotoxicity against human BC1 cells; details: read-out: ED50 (the source's name)
In short: (§2)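 These human cancer cell lines were established from primary tumors at the authors' institution. Cytotoxicity was assessed in 96-well microtiter plates by a previously described protocol and expressed as ED50 in µg/ml.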

SK-MEL-2 = assay: Cytotoxicity against human SK-MEL-2 cells; details: read-out: ED50 (the source's name)
P388 = assay: Cytotoxicity against mouse P388 cells; details: read-out: ED50 (the source's name); in short: as §1
Lu1 = assay: Cytotoxicity against human Lu1 cells; details: read-out: ED50 (the source's name); in short: as §2
Col2 = assay: Cytotoxicity against human Col2 cells; details: read-out: ED50 (the source's name); in short: as §2

`O=c1cc(-c2ccc(O)cc2)oc2cc(O)cc(O)c12` [APIGENIN] gave an EC50 [1] of 16.8 µg/mL (≈ 62.2 µM), an EC50 (KB) of over 20 µg/mL and an EC50 (HT-1080) of 12.2 µg/mL (≈ 45.1 µM). The EC50 [2] was over 20 µg/mL, the EC50 (SK-MEL-2) was 13.6 µg/mL (≈ 50.3 µM) and the EC50 (P388) was 12.2 µg/mL (≈ 45.1 µM). The EC50 (Lu1) was 14 µg/mL (≈ 51.8 µM) and the EC50 (Col2) was 19.3 µg/mL (≈ 71.4 µM).
With `CC(=O)O[C@@H]1C=C2C(=O)OC[C@]23CC[C@@H](C)[C@](C)(CCC2=CC(=O)OC2)C3C1` (stereo partly drawn) [ARTICULIN ACETATE] the EC50 [1] was over 20 µg/mL, the EC50 (KB) was over 20 µg/mL and the EC50 (HT-1080) was over 20 µg/mL. It also gave an EC50 [2] of over 20 µg/mL, an EC50 (SK-MEL-2) of over 20 µg/mL and an EC50 (P388) of 1.7 µg/mL. It also gave an EC50 (Lu1) of over 20 µg/mL and an EC50 (Col2) of over 20 µg/mL.
`C[C@H]1CC=C2C(CO)(CO)CCC[C@]2(C)C1CC[C@@H](CCO)COC(=O)/C=C/c1ccc(O)cc1` (stereo partly drawn) [GUADICHAUDOL C] showed an EC50 [1] of 4.7 µg/mL (≈ 9.66 µM), an EC50 (KB) of over 20 µg/mL and an EC50 (HT-1080) of 12.4 µg/mL (≈ 25.5 µM). It also gave an EC50 [2] of 19 µg/mL (≈ 39 µM), an EC50 (SK-MEL-2) of 11.2 µg/mL (≈ 23 µM) and an EC50 (P388) of 2.4 µg/mL (≈ 4.93 µM). It also gave an EC50 (Lu1) of 13.1 µg/mL (≈ 26.9 µM) and an EC50 (Col2) of 19.3 µg/mL (≈ 39.7 µM).
Work on `C[C@@H]1CC[C@@]23COC(=O)[C@H]2C[C@@H](O)C=C3[C@@]1(C)CCc1ccoc1` [GUADICHAUDONE] yielded an EC50 [1] of over 20 µg/mL, an EC50 (KB) of over 20 µg/mL and an EC50 (HT-1080) of over 20 µg/mL. It also gave an EC50 [2] of over 20 µg/mL, an EC50 (SK-MEL-2) of over 20 µg/mL and an EC50 (P388) of 11.7 µg/mL (≈ 35.4 µM). For the same compound, the EC50 (Lu1) was over 20 µg/mL and the EC50 (Col2) was over 20 µg/mL.
`COc1c(O)cc2oc(-c3ccc(O)cc3)cc(=O)c2c1O` [HISPIDULIN] gave an EC50 [1] of 2.8 µg/mL (≈ 9.33 µM), an EC50 (KB) of 5.6 µg/mL (≈ 18.7 µM) and an EC50 (HT-1080) of 5.2 µg/mL (≈ 17.3 µM). For the same compound, the EC50 [2] was 19 µg/mL (≈ 63.3 µM), the EC50 (SK-MEL-2) was 11.5 µg/mL (≈ 38.3 µM) and the EC50 (P388) was 0.8 µg/mL (≈ 2.66 µM). The EC50 (Lu1) was 17.6 µg/mL (≈ 58.6 µM) and the EC50 (Col2) was over 20 µg/mL.
`C=C1CC[C@@H]2[C@H]([C@H]3[C@H]1CC[C@]3(C)O)C2(C)C` [SPATHULENOL] gave an EC50 [1] of over 20 µg/mL, an EC50 (KB) of over 20 µg/mL and an EC50 (HT-1080) of over 20 µg/mL. The EC50 [2] was over 20 µg/mL, the EC50 (SK-MEL-2) was 6.3 µg/mL (≈ 28.6 µM) and the EC50 (P388) was over 20 µg/mL. For the same compound, the EC50 (Lu1) was over 20 µg/mL and the EC50 (Col2) was over 20 µg/mL.
